Assays:
[1] = Plasma concentration in Sprague-Dawley rat at 10 mg/kg, iv at 2 hrs post dose; format: ADME, organism-based
[2] = tested on: Rattus norvegicus; experiment: Antineuropathic pain activity in rat spinal nerve ligation model assessed as effect on cold allodynia by measuring frequency of paw withdrawal at 100 mg/kg, po measured at 1 hr relative to control; format: functional
Procedure, shortened: (§1)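 Spinal nerve ligation rats tested 2 weeks after nerve surgery, 100 mg/kg oral, n = 4 per group. Behaviour re-tested at 1, 3 and 5 h after dosing. Mechanical allodynia: von Frey filament applied five times, every 3–4 s, to the hind paw on a wire mesh floor. Cold allodynia: acetone applied to the plantar hind paw on a metal mesh floor.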

[3] = Ratio of drug level in brain to plasma in Sprague-Dawley rat at 10 mg/kg, po at 2 hrs post dose; format: ADME, organism-based; conditions: read-out: BPR
[4] = tested on: Rattus norvegicus; experiment: Antineuropathic pain activity in rat spinal nerve ligation model assessed as effect on mechanical allodynia by measuring frequency of paw withdrawal at 100 mg/kg, po measured at 5 hrs relative to control; format: functional; procedure, shortened: as §1
[5] = target: CYP2D6 (Homo sapiens, UniProt P10635); experiment: Inhibition of human CYP2D6 assessed as remaining activity at 10 uM using vivid CYP450 substrate measured after 15 mins by fluorescence assay relative to quinidine; format: ADME; conditions: probe vivid CYP450 substrate, read-out: Activity
Procedure, shortened: (§2)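 Vivid fluorescence CYP assay: test compound at […] in water, mixed with BACULOSOMES master pre-mix and regeneration system, preincubated 15 min at 37 °C. Reaction started with Vivid substrate and NADPH. Remaining activity read by fluorescence as % of control, triplicate, mean ± SD. Isoform-specific reference inhibitors: α-naphthoflavone (1A2), sulfaphenazole (2C9), quinidine (2D6), ketoconazole (3A4).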

[6] = tested on: Rattus norvegicus; experiment: Antineuropathic pain activity in rat spinal nerve ligation model assessed as effect on mechanical allodynia by measuring frequency of paw withdrawal at 100 mg/kg, po measured at 1 hr relative to gabapentin; format: functional; procedure, shortened: as §1
[7] = target: T1, Voltage-dependent T-type calcium channel subunit alpha-1G (Homo sapiens, UniProt O43497); experiment: Inhibition of Cav3.1 alpha1G (unknown origin) expressed in HEK293 cells assessed as decrease in KCl-induced depolarization mediated intracellular Ca2+ level at 10 uM by fluo3/AM based high throughput screening assay relative to control; format: cell-based
T1 sequence (O43497 whole entry): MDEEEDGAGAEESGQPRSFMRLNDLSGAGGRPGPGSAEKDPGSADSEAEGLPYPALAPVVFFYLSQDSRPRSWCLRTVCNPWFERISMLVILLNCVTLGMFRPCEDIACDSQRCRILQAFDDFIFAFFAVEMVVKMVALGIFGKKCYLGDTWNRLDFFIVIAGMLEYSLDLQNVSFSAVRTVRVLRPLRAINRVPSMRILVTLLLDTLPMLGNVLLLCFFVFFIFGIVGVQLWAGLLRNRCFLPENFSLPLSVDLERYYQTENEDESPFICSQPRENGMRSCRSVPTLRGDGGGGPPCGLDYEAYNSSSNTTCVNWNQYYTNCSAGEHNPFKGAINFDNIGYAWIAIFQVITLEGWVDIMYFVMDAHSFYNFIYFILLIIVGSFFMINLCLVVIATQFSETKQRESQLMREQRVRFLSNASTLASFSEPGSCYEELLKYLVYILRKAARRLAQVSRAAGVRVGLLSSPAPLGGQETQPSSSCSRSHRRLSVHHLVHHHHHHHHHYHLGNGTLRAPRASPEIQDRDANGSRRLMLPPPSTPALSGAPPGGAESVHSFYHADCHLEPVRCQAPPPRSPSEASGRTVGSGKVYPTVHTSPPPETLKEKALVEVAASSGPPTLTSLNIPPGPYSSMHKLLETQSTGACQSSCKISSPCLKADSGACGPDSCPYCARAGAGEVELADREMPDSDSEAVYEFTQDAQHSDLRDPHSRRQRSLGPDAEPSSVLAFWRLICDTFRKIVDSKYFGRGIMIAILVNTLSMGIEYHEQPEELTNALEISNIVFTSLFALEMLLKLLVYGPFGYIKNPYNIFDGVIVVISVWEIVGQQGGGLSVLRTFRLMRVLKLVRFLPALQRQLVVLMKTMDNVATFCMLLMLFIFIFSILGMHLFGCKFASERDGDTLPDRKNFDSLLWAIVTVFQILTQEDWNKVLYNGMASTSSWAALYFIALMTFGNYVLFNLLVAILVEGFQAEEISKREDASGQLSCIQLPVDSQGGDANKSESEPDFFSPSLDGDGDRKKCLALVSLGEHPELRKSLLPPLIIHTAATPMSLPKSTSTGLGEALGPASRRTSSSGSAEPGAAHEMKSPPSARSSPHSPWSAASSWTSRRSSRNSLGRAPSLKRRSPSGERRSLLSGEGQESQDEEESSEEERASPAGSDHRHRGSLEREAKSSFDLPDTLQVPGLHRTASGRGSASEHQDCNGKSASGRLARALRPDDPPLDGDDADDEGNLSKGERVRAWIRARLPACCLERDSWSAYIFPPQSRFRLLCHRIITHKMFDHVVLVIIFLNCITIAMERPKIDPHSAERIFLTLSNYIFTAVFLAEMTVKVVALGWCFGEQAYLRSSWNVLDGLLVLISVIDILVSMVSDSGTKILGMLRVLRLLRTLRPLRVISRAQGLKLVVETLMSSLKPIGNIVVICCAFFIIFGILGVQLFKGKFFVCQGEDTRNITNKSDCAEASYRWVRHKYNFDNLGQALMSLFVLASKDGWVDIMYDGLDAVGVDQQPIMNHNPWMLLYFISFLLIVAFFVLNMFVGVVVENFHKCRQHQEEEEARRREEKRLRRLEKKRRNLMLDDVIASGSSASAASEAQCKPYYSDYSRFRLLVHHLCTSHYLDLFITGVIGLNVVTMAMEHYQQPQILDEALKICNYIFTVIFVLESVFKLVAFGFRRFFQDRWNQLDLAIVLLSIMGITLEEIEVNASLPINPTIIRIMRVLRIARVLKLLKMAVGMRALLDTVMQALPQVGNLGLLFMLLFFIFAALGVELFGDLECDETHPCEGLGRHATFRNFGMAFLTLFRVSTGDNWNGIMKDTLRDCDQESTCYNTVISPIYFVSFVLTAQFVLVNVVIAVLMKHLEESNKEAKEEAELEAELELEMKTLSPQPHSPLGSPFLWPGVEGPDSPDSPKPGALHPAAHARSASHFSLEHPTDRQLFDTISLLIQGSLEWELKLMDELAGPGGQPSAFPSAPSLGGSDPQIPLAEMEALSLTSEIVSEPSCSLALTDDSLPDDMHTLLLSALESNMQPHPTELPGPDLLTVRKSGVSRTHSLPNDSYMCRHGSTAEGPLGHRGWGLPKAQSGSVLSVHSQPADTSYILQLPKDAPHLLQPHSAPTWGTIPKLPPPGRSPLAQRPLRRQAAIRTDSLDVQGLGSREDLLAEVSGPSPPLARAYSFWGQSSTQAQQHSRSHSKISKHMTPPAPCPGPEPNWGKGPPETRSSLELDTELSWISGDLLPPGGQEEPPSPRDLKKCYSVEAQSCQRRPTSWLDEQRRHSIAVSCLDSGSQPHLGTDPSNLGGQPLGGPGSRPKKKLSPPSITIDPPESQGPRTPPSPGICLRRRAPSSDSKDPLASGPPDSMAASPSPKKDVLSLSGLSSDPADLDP
Procedure, shortened: (§3)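 HEK293 cells stably expressing Cav3.1 or Cav3.2 plated at 4 × 10⁴ cells/well and used the next day. Loaded 60 min at room temperature with […] fluo3/AM plus 0.001% Pluronic F-127 in HEPES-buffered saline (1.8 mM CaCl₂, pH 7.4). Ca²⁺ fluorescence read on FDSS6000 as % inhibition, compound at […].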

[8] = AUC (0 to infinity) in Sprague-Dawley rat at 10 mg/kg, iv; format: ADME, organism-based; design: dose 10 mg/kg, route intravenous, time infinity; conditions: in vivo
[9] = Drug excretion in Sprague-Dawley rat at 10 mg/kg, po; format: ADME, organism-based; conditions: in vivo, read-out: Drug excretion
[10] = target: T1, Voltage-dependent T-type calcium channel subunit alpha-1G; experiment: Inhibition of Cav3.1 alpha1G (unknown origin) expressed in HEK293 cells by whole-cell patch clamp method; format: cell-based
Procedure, shortened: (§4)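 Whole-cell patch clamp on HEK293 cells expressing Cav3.1 or Cav3.2. T-type currents evoked every 15 s by a 50-ms step from −100 mV to −30 mV. External solution (mM): 140 NaCl, 2 CaCl₂, 10 HEPES, 10 glucose, pH 7.4.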

[11] = tested on: Rattus norvegicus; experiment: Antineuropathic pain activity in rat spinal nerve ligation model assessed as effect on cold allodynia by measuring frequency of paw withdrawal at 100 mg/kg, po measured at 3 hrs relative to gabapentin; format: functional; procedure, shortened: as §1
[12] = target: T2, Voltage-dependent T-type calcium channel subunit alpha-1H (Homo sapiens, UniProt O95180); experiment: Inhibition of Cav3.2 alpha1H (unknown origin) expressed in HEK293 cells by whole-cell patch clamp method; format: cell-based; procedure, shortened: as §4
T2 sequence (O95180 whole entry): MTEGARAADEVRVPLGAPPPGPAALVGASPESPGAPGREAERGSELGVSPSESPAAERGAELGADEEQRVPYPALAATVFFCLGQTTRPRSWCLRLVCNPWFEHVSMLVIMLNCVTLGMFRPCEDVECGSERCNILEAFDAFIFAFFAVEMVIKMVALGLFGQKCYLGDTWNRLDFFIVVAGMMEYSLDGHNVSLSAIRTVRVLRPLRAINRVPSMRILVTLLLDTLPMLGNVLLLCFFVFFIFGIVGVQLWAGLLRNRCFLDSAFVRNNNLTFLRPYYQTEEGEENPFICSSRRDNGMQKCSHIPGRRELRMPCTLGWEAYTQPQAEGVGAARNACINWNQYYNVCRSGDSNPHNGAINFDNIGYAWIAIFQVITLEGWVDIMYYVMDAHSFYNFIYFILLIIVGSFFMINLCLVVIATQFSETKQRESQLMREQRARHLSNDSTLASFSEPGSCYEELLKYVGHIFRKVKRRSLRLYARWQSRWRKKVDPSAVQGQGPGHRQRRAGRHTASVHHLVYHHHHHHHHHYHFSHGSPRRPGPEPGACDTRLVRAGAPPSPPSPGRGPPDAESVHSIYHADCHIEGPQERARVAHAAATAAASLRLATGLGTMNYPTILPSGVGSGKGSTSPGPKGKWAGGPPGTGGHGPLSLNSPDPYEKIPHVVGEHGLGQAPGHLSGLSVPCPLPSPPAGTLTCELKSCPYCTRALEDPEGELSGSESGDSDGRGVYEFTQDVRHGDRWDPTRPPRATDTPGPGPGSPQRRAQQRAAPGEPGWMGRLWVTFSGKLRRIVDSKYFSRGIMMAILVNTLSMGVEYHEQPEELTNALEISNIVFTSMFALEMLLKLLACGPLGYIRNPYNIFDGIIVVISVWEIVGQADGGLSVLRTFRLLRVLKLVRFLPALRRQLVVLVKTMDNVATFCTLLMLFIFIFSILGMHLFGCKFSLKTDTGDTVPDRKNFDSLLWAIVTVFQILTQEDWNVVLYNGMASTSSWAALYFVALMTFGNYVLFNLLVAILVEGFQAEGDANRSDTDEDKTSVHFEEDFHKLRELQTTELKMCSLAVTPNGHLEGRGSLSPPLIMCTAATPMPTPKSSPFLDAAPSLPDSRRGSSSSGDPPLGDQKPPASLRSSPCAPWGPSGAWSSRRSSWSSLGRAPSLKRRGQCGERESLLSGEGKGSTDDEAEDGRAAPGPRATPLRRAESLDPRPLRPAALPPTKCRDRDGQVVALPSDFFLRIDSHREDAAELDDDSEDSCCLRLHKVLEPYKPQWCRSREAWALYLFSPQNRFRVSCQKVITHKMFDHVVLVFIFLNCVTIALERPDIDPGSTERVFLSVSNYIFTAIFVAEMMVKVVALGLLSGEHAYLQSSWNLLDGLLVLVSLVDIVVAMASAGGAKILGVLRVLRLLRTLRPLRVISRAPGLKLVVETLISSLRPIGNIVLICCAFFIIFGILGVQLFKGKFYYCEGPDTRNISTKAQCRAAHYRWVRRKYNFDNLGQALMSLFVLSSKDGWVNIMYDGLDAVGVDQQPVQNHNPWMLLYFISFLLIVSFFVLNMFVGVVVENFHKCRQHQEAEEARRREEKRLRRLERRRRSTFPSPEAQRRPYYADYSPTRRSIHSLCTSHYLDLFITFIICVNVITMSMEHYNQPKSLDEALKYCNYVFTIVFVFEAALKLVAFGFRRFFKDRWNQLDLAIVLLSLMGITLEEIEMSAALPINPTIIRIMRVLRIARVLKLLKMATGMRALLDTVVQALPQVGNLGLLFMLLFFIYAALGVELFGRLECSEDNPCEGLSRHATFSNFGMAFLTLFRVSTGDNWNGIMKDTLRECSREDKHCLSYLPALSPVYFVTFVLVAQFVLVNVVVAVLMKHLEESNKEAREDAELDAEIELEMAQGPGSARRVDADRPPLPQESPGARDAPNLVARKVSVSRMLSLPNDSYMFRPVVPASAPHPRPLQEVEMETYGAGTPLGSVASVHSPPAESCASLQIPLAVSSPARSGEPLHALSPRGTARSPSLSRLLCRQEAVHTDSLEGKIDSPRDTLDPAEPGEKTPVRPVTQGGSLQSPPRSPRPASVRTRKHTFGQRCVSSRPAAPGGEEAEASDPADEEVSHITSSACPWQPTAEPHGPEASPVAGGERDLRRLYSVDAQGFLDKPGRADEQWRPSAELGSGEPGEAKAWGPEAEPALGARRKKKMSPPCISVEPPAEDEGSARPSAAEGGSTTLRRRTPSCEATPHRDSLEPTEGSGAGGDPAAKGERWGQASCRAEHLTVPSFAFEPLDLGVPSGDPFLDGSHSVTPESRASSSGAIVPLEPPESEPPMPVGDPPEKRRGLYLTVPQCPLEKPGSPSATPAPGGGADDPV

[13] = Drug excretion in Sprague-Dawley rat at 10 mg/kg, iv; format: ADME, organism-based; conditions: in vivo, read-out: Drug excretion
[14] = Terminal half life in Sprague-Dawley rat at 10 mg/kg, po; format: ADME, organism-based; conditions: in vivo, read-out: beta t1/2
[15] = tested on: Rattus norvegicus; experiment: Antineuropathic pain activity in rat spinal nerve ligation model assessed as effect on cold allodynia by measuring frequency of paw withdrawal at 100 mg/kg, po measured at 5 hrs relative to control; format: functional; procedure, shortened: as §1
[16] = Drug uptake in Sprague-Dawley rat brain at 10 mg/kg, iv at 2 hrs post dose; format: ADME, organism-based; conditions: read-out: Drug uptake
[17] = target: Voltage-gated inwardly rectifying potassium channel KCNH2 (Homo sapiens, UniProt Q12809); experiment: Inhibition of human ERG expressed in CHOK1 cells by whole-cell patch clamp method; format: cell-based, CHO-K1
[18] = target: CYP2C9 (Homo sapiens, UniProt P11712); experiment: Inhibition of human CYP2C9 assessed as remaining activity at 10 uM using vivid CYP450 substrate measured after 15 mins by fluorescence assay relative to sulfaphenazol; format: ADME; conditions: probe vivid CYP450 substrate, read-out: Activity; procedure, shortened: as §2
[19] = tested on: Rattus norvegicus; experiment: Antineuropathic pain activity in rat spinal nerve ligation model assessed as effect on mechanical allodynia by measuring frequency of paw withdrawal at 100 mg/kg, po measured at 3 hrs relative to gabapentin; format: functional; procedure, shortened: as §1
[20] = tested on: Rattus norvegicus; experiment: Antineuropathic pain activity in rat spinal nerve ligation model assessed as effect on mechanical allodynia by measuring frequency of paw withdrawal at 100 mg/kg, po measured at 3 hrs relative to control; format: functional; procedure, shortened: as §1
[21] = AUC (0 to infinity) in Sprague-Dawley rat at 10 mg/kg, po; format: ADME, organism-based; design: dose 10 mg/kg, time infinity, route oral; conditions: in vivo
[22] = AUClast in Sprague-Dawley rat at 10 mg/kg, po; format: ADME, organism-based; design: dose 10 mg/kg, route oral, time 0 - last; conditions: in vivo
[23] = Terminal half life in Sprague-Dawley rat at 10 mg/kg, iv; format: ADME, organism-based; conditions: in vivo, read-out: beta t1/2
[24] = Cmax in Sprague-Dawley rat at 10 mg/kg, po; format: ADME, organism-based; design: dose 10 mg/kg, route oral; conditions: in vivo
[25] = Mean residence time in Sprague-Dawley rat at 10 mg/kg, iv; format: ADME, organism-based; conditions: in vivo
[26] = Tmax in Sprague-Dawley rat at 10 mg/kg, po; format: ADME, organism-based; conditions: in vivo
[27] = tested on: Rattus norvegicus; experiment: Antineuropathic pain activity in rat spinal nerve ligation model assessed as effect on cold allodynia by measuring frequency of paw withdrawal at 100 mg/kg, po measured at 1 hr relative to gabapentin; format: functional; procedure, shortened: as §1
[28] = Total clearance in Sprague-Dawley rat at 10 mg/kg, iv; format: ADME, organism-based; conditions: in vivo
[29] = Inhibition of N-type Ca2+ channel (unknown origin) by whole-cell patch clamp method; conditions: Homo sapiens
[30] = Oral bioavailability in Sprague-Dawley rat at 10 mg/Kg; format: ADME, organism-based; conditions: in vivo
[31] = target: CYP3A4 (Homo sapiens, UniProt P08684); experiment: Inhibition of human CYP3A4 assessed as remaining activity at 10 uM using vivid CYP450 substrate measured after 15 mins by fluorescence assay relative to ketoconazole; format: ADME; conditions: probe vivid CYP450 substrate, read-out: Activity; procedure, shortened: as §2
[32] = target: T2, Voltage-dependent T-type calcium channel subunit alpha-1H; experiment: Inhibition of Cav3.2 alpha1H (unknown origin) expressed in HEK293 cells assessed as decrease in KCl-induced depolarization mediated intracellular Ca2+ level at 10 uM by fluo3/AM based high throughput screening assay relative to control; format: cell-based; procedure, shortened: as §3
[33] = AUClast in Sprague-Dawley rat at 10 mg/kg, iv; format: ADME, organism-based; design: dose 10 mg/kg, time 0 - last, route intravenous; conditions: in vivo
[34] = organism: Homo sapiens; experiment: Inhibition of N-type Ca2+ channel (unknown origin) at 10 uM by whole-cell patch clamp method relative to control
[35] = Plasma concentration in Sprague-Dawley rat at 10 mg/kg, po at 2 hrs post dose; format: ADME, organism-based

concentration at 2 h [1]: 270 ng/mL
Kp at 2 h [3]: 0.19
activity at 0.25 h, 10 µM [5]: 204%
inhibition [7]: 64.1%
AUC(0-inf) [8]: 2020 ng·h/mL
dose excreted [9]: 0%
IC50 [10]: 3.2 µM
IC50 [12]: 2.08 µM
dose excreted [13]: 0%
half-life [14]: 1.11 h
concentration at 2 h [16]: 366 ng/mL
activity at 0.25 h, 10 µM [18]: 30.4%
AUC(0-inf) [21]: 168 ng·h/mL
AUC(0-t) [22]: 164 ng·h/mL
half-life [23]: 0.928 h
Cmax [24]: 70 ng/mL
MRT [25]: 0.966 h
Tmax [26]: 1.1 h
clearance [28]: 83.8 mL/min/kg
IC50 [29]: 14.5 µM
bioavailability [30]: 8.3%
activity at 0.25 h, 10 µM [31]: 80.1%
inhibition [32]: 62.7%
AUC(0-t) [33]: 2010 ng·h/mL
inhibition [34]: 55.6%
concentration at 2 h [35]: 50 ng/mL
SMILES: CC(C)Cc1cc(CNS(=O)(=O)c2cccc(F)c2)nn1-c1ccccc1
MPE [2]: 88.93%
MPE [4]: 19.48%
MPE [6]: 14.78%
MPE [11]: 91.75%
MPE [15]: 80.82%
IC50 [17]: 14.5 µM
MPE [19]: 52.13%
MPE [20]: 29.68%
MPE [27]: 202.07%

Reference: ChEMBL document CHEMBL3872218, “Synthesis and T-type calcium channel-blocking effects of aryl(1,5-disubstituted-pyrazol-3-yl)methyl sulfonamides for neuropathic pain treatment” (Eur J Med Chem, 2016)
